This is a sample that favours compounds with a hit; in the whole collection about 4.1% have one here.
KCNK9 inh – inhibitors of human KCNK9 two-pore domain potassium channel. hit rate 1.2% among 310,000. Q9NPC2. HEK293 KCNK9, FluxOR thallium flux fluorescence; active compounds read low. B-score at 10 µM;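 active = ratio B-score over 3 SD below the library mean, with starting fluorescence within 5 SD of its mean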;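 note: negative B-score means less thallium flux so channel inhibition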
Target sequence (Q9NPC2 whole entry, looked up, the tested form may be a part): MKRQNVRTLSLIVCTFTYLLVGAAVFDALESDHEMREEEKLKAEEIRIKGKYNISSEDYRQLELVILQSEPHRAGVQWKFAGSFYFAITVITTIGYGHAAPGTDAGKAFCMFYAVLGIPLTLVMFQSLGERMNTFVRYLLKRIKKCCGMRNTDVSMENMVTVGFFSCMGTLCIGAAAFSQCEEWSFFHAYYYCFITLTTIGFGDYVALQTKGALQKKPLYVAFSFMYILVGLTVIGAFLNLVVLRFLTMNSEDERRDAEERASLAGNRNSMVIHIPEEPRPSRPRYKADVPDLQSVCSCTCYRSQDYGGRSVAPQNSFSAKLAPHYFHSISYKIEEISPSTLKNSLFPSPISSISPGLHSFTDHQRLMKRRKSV
KCNK3 block – human KCNK3 channel inhibition, primary screen; O14649; AID 602410; CHO-KCNK3 thallium flux, FluxOR fluorescence; active compounds read low; B-score at 10 µM; hit rate 0.84% among 340,000;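 active = B-score under library mean minus 4 SD, starting fluorescence ratio at most library mean plus 5 SD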;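 note: more negative B-score means stronger inhibition of thallium flux through KCNK3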
Target sequence (O14649 whole entry, looked up): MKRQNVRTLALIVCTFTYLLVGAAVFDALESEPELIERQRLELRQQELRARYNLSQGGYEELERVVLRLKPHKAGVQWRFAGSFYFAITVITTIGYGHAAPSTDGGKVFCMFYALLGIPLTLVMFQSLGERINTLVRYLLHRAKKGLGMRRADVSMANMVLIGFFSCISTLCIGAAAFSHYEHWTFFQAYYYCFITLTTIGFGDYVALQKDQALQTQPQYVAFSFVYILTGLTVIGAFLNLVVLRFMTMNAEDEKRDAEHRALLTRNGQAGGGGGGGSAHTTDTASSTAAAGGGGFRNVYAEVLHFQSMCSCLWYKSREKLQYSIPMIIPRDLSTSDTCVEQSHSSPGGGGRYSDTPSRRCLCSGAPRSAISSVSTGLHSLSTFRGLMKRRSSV
KCNQ1 inh – inhibitors of human KCNQ1 potassium channel | B-score at 10 µM | hit rate 1.3% among 310,000 | CHO-K1 KCNQ1, FluxOR thallium flux fluorescence; active compounds read high;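 active = compounds whose thallium flux B-score, printed positive for inhibition, exceeds three library SD while starting fluorescence stays within three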;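 note: channel opened by potassium depolarization with thallium stimulus after 20 min compound exposure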
hERG rescue – hERG (human) protection from proarrhythmic block | activation (rescue from dofetilide block), less the hit threshold, % at 10 µM | Q12809 | CHO-hERG, FluxOR thallium flux, dofetilide IC70 present | hit rate 0.51% among 310,000;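 active = activation above the mean of controls blocked by dofetilide plus 5 SD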;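 note: thallium influx through hERG after potassium depolarization seen as dye fluorescence rise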
Cl transport mod – modulators of human KCC2 chloride dependent transport; Q9H2X9; KCC2 cells, thallium flux FluoZin-2 fluorescence; B-score of Tl+ flux slope (higher = more flux/activation; lower = inhibition) at 10 µM; hit rate 2.2% among 190,000; AID 1456;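 active = thallium flux slope and its plate-corrected score both differing from the plate sample mean at a set confidence after two filtering rounds, in either direction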;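 note: slope of fluorescence scaled to starting intensity during 10 to 20 s after thallium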
KCNQ1 act – potentiators or activators of human KCNQ1 potassium channel; P51787; CHO-K1 KCNQ1, thallium flux FluxOR fluorescence; active compounds read high; B-score at 10 µM; hit rate 0.35% among 310,000; AID 2648;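 active = fluorescence ratio B-score, a plate-corrected score, at least three library SD, with initial intensity B-score within 5 SD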
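Schedule – 37 °C overnight plating, 90-min dark dye load, 20-min compound pretreatment · System – stable KCNQ1 CHO-K1 line · Probe or stimulus – thallium- and potassium-containing depolarizing buffer · Measured by – kinetic FluxOR fluorescence, 10 s baseline plus 110 s post-stimulus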
Of the large screens only hits and unclear results are named; the others gave an inactive call.

O=C(CCc1c[nH]c2ccccc12)NCc1ccc2c(c1)OCO2	none
Cc1noc(C)c1COc1ccccc1C(=O)NCCOc1ccccc1F	none (no result: KCNK9 inh, KCNQ1 inh, hERG rescue, Cl transport mod, KCNQ1 act)
Cc1ccc(NC(=O)Cn2c(O)c(N=NC(N)=S)c3ccccc32)cc1	none (no result: Cl transport mod)
NC(=O)CSc1nc2ccccc2c(=O)n1Cc1ccco1	none
COc1ccccc1C(=O)NCC(=O)NCCC(c1ccccc1)c1ccccc1	none (no result: KCNK9 inh, KCNQ1 inh, hERG rescue, Cl transport mod, KCNQ1 act)
Cc1ccc(/C=N/NC(=O)c2cccs2)s1	none
S=c1[nH]nc(-c2ccccc2)n1/N=C/c1ccc(Cl)cc1	none (no result: Cl transport mod)
O=S(=O)(c1cccc(-c2nnc(SCc3ccc(Cl)cc3)o2)c1)N1CCCCC1	KCNK9 inh -7.2
CC1(C)CCC[C@]2(C)[C@H]3Cc4cc(O)ccc4O[C@]3(C)CC[C@@H]12	none (no result: KCNK9 inh, KCNQ1 inh, hERG rescue, Cl transport mod, KCNQ1 act)
COc1ccc(N2CCN(S(=O)(=O)c3ccc4c(c3)CCCC4)CC2)c([N+](=O)[O-])c1	KCNQ1 inh 7
N#Cc1ccc(NC(=O)Nc2ccc(Oc3ccc(NC(=O)Nc4ccc(C#N)cc4)cc3)cc2)cc1	KCNQ1 inh 9
CN(c1cccc(NC(=O)CN(c2cccc(Cl)c2)S(=O)(=O)c2ccc(Cl)cc2)c1)S(C)(=O)=O	KCNK9 inh -7.3
CCN1C(=O)/C(=C/c2ccc(N3CCCC3)cc2)NC1=S	KCNQ1 inh 12
Oc1cccc(C=NN=C2c3ccccc3-c3ccccc32)c1	KCNK3 block -9.04 (no result: KCNK9 inh, KCNQ1 inh, hERG rescue, Cl transport mod, KCNQ1 act)
O=C(CCCNC(=O)/C(=C\c1ccc(F)cc1)NC(=O)c1ccccc1)OCc1ccccc1	none
CCN1C(=O)[C@@H]2[C@@H](c3ccc(-c4ccc(F)cc4)cc3)N3CCCC[C@@]3(C(=O)OC)[C@@H]2C1=O	none (no result: Cl transport mod)
CCOc1ccc(NC(=O)CSc2nc3ccccc3nc2N2CC(C)OC(C)C2)cc1 (stereo not given)	none (no result: Cl transport mod)
COc1ccccc1C(=O)ON=C1c2ccccc2-c2ccccc21	KCNK9 inh -8.1
CCCC(=O)NC(=S)Nc1cccc(Cl)c1N1CCCC1	none
CC(C)(C)c1cc(C(=O)NNc2ccc(OC(F)(F)F)cc2)n(Cc2ccccc2)n1	KCNK9 inh -8.04
CCn1c(CSc2nnc(-c3ccoc3C)n2C)nc2cc(S(=O)(=O)N(C)C)ccc21	hERG rescue 32.5
O=C(CCC(=O)Nc1ccc(Cl)cc1)N/N=C/c1ccc2c(c1)OCO2	KCNQ1 inh 6 (no result: Cl transport mod)
CCSc1nc2ccccc2c(=O)n1C1CCOC(C)(C)C1 (stereo not given)	none
O=C(/C=C/c1cccc([N+](=O)[O-])c1)c1ccc([N+](=O)[O-])o1	none (no result: Cl transport mod)
CC(C)(C)c1ccc(C(=O)NNc2ncccc2-n2cccc2)cc1	KCNQ1 inh 7
CCc1nc2ccccc2n1CC(=O)NC1CCS(=O)(=O)C1 (stereo not given)	none (no result: KCNK9 inh, KCNQ1 inh, hERG rescue, Cl transport mod, KCNQ1 act)
Cc1noc(C)c1COc1ccccc1C(=O)N(C)Cc1ccc(C(C)(C)C)cc1	none (no result: KCNK9 inh, KCNQ1 inh, hERG rescue, Cl transport mod, KCNQ1 act)
Cc1ccc(Cl)cc1N(CC(=O)Nc1cccc(N(C)S(C)(=O)=O)c1)S(C)(=O)=O	none
N#C/C(=C\c1ccc([N+](=O)[O-])o1)c1nc2ccccc2[nH]1	KCNQ1 inh 6 (no result: KCNK3 block)
CCN(c1ccc(NC(=O)CSCc2c(C)noc2C)cc1)C(C)C	none (no result: KCNK9 inh, KCNQ1 inh, hERG rescue, Cl transport mod, KCNQ1 act)
O=C(Nc1ccc(C(=O)N2CCCC2)cc1)C1CC1	none (no result: KCNK9 inh, KCNQ1 inh, hERG rescue, Cl transport mod, KCNQ1 act)
COc1ccc(N(Cc2cc3ccccc3[nH]c2=O)S(=O)(=O)c2ccc(OC)cc2)cc1	KCNK9 inh -7.18 (no result: Cl transport mod)
CCCCn1nc(C(=O)N[C@@H](CCSC)c2nc3ccccc3[nH]2)c2ccccc2c1=O	KCNK9 inh -7.5
CC(NC(=O)c1cc(Br)ccc1Cl)c1ccccc1 (stereo not given)	none
Oc1ccc2ccccc2c1-c1sc(Nc2ccccc2)n[n+]1-c1ccc(F)cc1	KCNQ1 inh 9 (no result: Cl transport mod)
O=C1C(=O)N(Cc2ccccc2)C(=O)N1CCN1C(=O)c2ccccc2C1=O	none
CCc1noc(C)c1C(=O)Nc1nc2ccc(F)cc2s1	none (no result: Cl transport mod)
CNC(=S)NNC(=O)c1cccn(Cc2ccc(Cl)cc2Cl)c1=O	KCNQ1 inh 7 (no result: KCNK3 block)
COc1ccc(/C=N/NC(=O)c2c(-c3ccccc3)noc2C)cc1	none
O=C(Nc1nnc(-c2cccs2)o1)c1cccc(F)c1	Cl transport mod 26
Cc1ccc(-n2c(SCc3cn4ccsc4n3)nc3ccccc3c2=O)cc1	KCNQ1 inh 7 (no result: Cl transport mod)
O=C(O)C1CCCCC1C(=O)Nc1ccc(S(=O)(=O)N2CCOCC2)cc1 (stereo not given)	none (no result: KCNK9 inh, KCNQ1 inh, hERG rescue, Cl transport mod, KCNQ1 act)
CC(NC(=O)NC1CCCCC1)c1ccccc1 (stereo not given)	hERG rescue 7.3
CCCn1c(C)nnc1SCC(=O)NC1CCCCC1	none (no result: Cl transport mod)
CCCn1c(SC(C)C(=O)NC2CC2)nnc1-c1ccncc1 (stereo not given)	none (no result: KCNK9 inh, KCNQ1 inh, hERG rescue, Cl transport mod, KCNQ1 act)
CCCCCCc1nc2c(=O)[nH]c3ccccc3c2o1	hERG rescue 6.2
O=C(O)CNC(=S)N(Cc1ccccc1)Cc1ccccc1F	none
O=C(COC(=O)CN1CCSC1=O)Nc1ccc(F)cc1Cl	none (no result: KCNK9 inh, KCNQ1 inh, hERG rescue, Cl transport mod, KCNQ1 act)
O=C(c1ccc(CS(=O)(=O)c2c(Cl)cccc2Cl)o1)N1CCCC1	none
N#C/C(=C/C1=C(N2CCOCC2)C(=C/c2ccc(Cl)cc2Cl)/CC1)C(=O)Nc1ccccc1F	none (no result: KCNK9 inh, KCNQ1 inh, hERG rescue, Cl transport mod, KCNQ1 act)
Cc1onc(-c2c(Cl)cccc2Cl)c1C(O)c1ccccc1 (stereo not given)	none (no result: Cl transport mod)
S=C(Nc1ccc(Cl)cc1)c1nc2ccccc2[nH]1	Cl transport mod 29.6
Cc1cc(=O)oc2cc(OC(=O)C3CCN(C(=O)c4ccc(F)cc4)CC3)ccc12	none (no result: Cl transport mod)
C/C(CCc1oc2c(Br)cc(Br)cc2c1-c1ccc(C)o1)=N\O	KCNQ1 act 15
Cc1cc(NC(=O)CSc2ncnc3c2cnn3-c2ccccc2)no1	hERG rescue 14
CCCN(Cc1ccccc1)C(=S)Nc1ccc(SC(F)F)cc1	KCNQ1 inh 6
Cc1ccc(C(=O)N/N=C(/CC(=O)c2cccs2)C(F)(F)F)cc1	hERG rescue 16, Cl transport mod 64, KCNQ1 act 13
CCOc1ccccc1N1CCN(C2=C(NS(=O)(=O)c3cccs3)C(=O)c3ccccc3C2=O)CC1	KCNK9 inh -6.6
O=C(Cc1ccsc1)NNC(=O)c1ccccc1Cl	none (no result: Cl transport mod)
Cc1nc(SCC(=O)NCC2CCCO2)c2c3c(sc2n1)CCCC3 (stereo not given)	hERG rescue 15, KCNQ1 act 13 (no result: Cl transport mod)
COc1ccccc1/C=N\NC(=O)c1ccc(COc2ccc(C)c(C)c2)o1	none (no result: Cl transport mod)
COc1ccc(S(=O)(=O)N(C)CC(=O)Nc2ccc(F)cc2)cc1	hERG rescue 5.9
Cc1onc(-c2ccccc2Cl)c1C(=O)Nc1nnc(-c2ccc(Br)cc2)s1	KCNQ1 inh 8
Cc1ccc(S(=O)(=O)N2CCOCC2)cc1NC(=O)COC(=O)CCOc1ccc(C(C)(C)C)cc1	KCNQ1 inh 8 (no result: Cl transport mod)
